Test [1] relates to A549. The test can be described thus: Ratio of IC50 for human A549 cells after 48 hrs to IC50 for human A549 cells after 72 hrs. In kind it is functional. The gist of the method: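 Ratio of the 48 h to the 72 h IC50 in A549 cells. Both IC50s come from the MTT assay (1x10⁴ cells/well, 24 h attachment, then 48 h or 72 h compound exposure). Each was fitted by log(compound) vs normalized response nonlinear regression (variable slope), relative to untreated controls.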

Test [2] concerns A549. The test can be described thus: Cytotoxicity against human A549 cells after 72 hrs by MTT assay. In kind it is functional, cell-based. To be noted: A549, 72 h. The gist of the method:
(§1)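 A549 human NSCLC cells kept in MEM with 10% FBS, penicillin/streptomycin and amphotericin B at 37 °C under humidified 5% CO2. Seeded at 1x10⁴ cells/well and left 24 h, then exposed to a range of concentrations for 48 h or 72 h at 37 °C. MTT (1 mg/mL) added for 4 h, formazan dissolved in DMSO, absorbance read at 540 nm. IC50 taken against untreated controls by log(compound) vs normalized response (variable slope) fit, with 95% CI.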
On the technique in general: Formazan colour is commonly taken as a measure of viable cells.

Test [3] deals with A549. The test can be described thus: Cytotoxicity against human A549 cells after 48 hrs by MTT assay. In kind it is functional, cell-based. To be noted: A549, 48 h. Put shortly: as §1

We go through 25 molecules from ChEMBL document CHEMBL2016559, “Synthesis and cytotoxic activity evaluation of dihydrocucurbitacin B and cucurbitacin B derivatives” (Bioorg Med Chem, 2012).

A value given as a limit tells only on which side of the number the result lay.

As a reminder, the IC50 is the concentration needed to halve the response being measured. A high value points to a need for much substance.

On to `CC(=O)OC(C)(C)CCC(=O)[C@](C)(O)[C@H]1[C@H](O)C[C@@]2(C)[C@@H]3CC=C4[C@@H](C[C@H](O)C(=O)C4(C)C)[C@]3(C)C(=O)C[C@]12C` [23,24-DIHYDROCUCURBITACIN B], for which the “Ratio IC50” value in test [1] is on record as 1.6. Also, the IC50 in test [2] is 12.1 µM; in test [3], 19.9 µM.

As for `CC(=O)OC(C)(C)CCC(=O)[C@](C)(O)[C@H]1[C@H](O)C[C@@]2(C)[C@@H]3CC=C4[C@@H](C[C@H](OC(=O)c5ccccc5)C(=O)C4(C)C)[C@]3(C)C(=O)C[C@]12C`, the IC50 in test [2] and in test [3] was more than 100 µM throughout.

As for `CC(=O)O[C@@H]1C[C@@]2(C)[C@@H]3CC=C4[C@@H](C=C(N)C(=O)C4(C)C)[C@]3(C)C(=O)C[C@]2(C)[C@H]1[C@@](C)(O)C(=O)CCC(C)(C)OC(C)=O`, the IC50 in test [2] is 55.2 µM; in test [3], more than 100 µM.

Turning to `CC(=O)OC(C)(C)CCC(=O)[C@](C)(O)[C@H]1[C@H](OC(=S)n2ccnc2)C[C@@]2(C)[C@@H]3CC=C4[C@@H](C[C@H](OC(=S)n5ccnc5)C(=O)C4(C)C)[C@]3(C)C(=O)C[C@]12C`, the “Ratio IC50” value in test [1] amounted to 2.1. Besides, the IC50 in test [2] stood at 6.9 µM; in test [3], 14.7 µM.

As to `COc1cccc2c1C(=O)c1c(O)c3c(c(O)c1C2=O)C[C@@](O)(C(=O)CO)C[C@@H]3O[C@H]1C[C@H](N)[C@H](O)[C@H](C)O1` [DOXORUBICIN], the “Ratio IC50” value in test [1] stood at 3.1. Also, the IC50 in test [2] worked out at 1.18 µM; in test [3], 3.69 µM.

For `CC(=O)O[C@H]1C[C@@H]2C(=CC[C@@H]3[C@@]2(C)C(=O)C[C@]2(C)[C@@H]([C@@](C)(OC(=O)C(F)(F)F)C(=O)CCC(C)(C)OC(C)=O)[C@H](OC(C)=O)C[C@@]32C)C(C)(C)C1=O`, the IC50 in test [2] and in test [3] was more than 100 µM throughout.

On to `CC(=O)OC(C)(C)CCC(=O)[C@](C)(O)[C@H]1[C@H](O)C[C@@]2(C)[C@@H]3CC=C4[C@@H](C=C(O)C(=O)C4(C)C)[C@]3(C)C(=O)C[C@]12C`, for which the IC50 in test [2] and in test [3] was more than 100 µM throughout.

Consider `CC(=O)O[C@H]1C[C@@H]2C(=CC(=O)[C@@H]3[C@@]2(C)C(=O)C[C@]2(C)[C@@H]([C@@](C)(O)C(=O)CCC(C)(C)OC(C)=O)[C@H](OC(C)=O)C[C@@]32C)C(C)(C)C1=O`, for which the IC50 in test [2] and in test [3] was more than 100 µM in each case.

As to `CC(=O)OC(C)(C)CCC(=O)[C@](C)(O)[C@H]1C(=O)C[C@@]2(C)[C@@H]3CC=C4[C@@H](C=C(O)C(=O)C4(C)C)[C@]3(C)C(=O)C[C@]12C`, the IC50 in test [2] and in test [3] was more than 100 µM each time.

As to `CC(=O)[C@H]1[C@H](O)C[C@@]2(C)[C@@H]3CC=C4[C@@H](C[C@H](O)[C@@H](O)C4(C)C)[C@]3(C)C(=O)C[C@]12C` [HEXANORCUCURBITACIN F], the IC50 in test [2] and in test [3] was more than 100 µM each time.

On to `CC(=O)OC(C)(C)CCC(=O)[C@](C)(O)[C@H]1[C@H](O)C[C@@]2(C)[C@@H]3CC=C4[C@@H](CCC(=O)C4(C)C)[C@]3(C)C(=O)C[C@]12C`, for which the values for the 50% inhibitory concentration (IC50) in test [2] and in test [3] were 66.7 µM and more than 100 µM, respectively.

In the case of `CC(=O)OC(C)(C)CCC(=O)[C@](C)(O)[C@H]1[C@H](O)C[C@@]2(C)[C@@H]3CC=C4[C@@H](C[C@H](Br)C(=O)C4(C)C)[C@]3(C)C(=O)C[C@]12C`, the “Ratio IC50” value in test [1] was 1.2. Further, the IC50 in test [2] came to 29.1 µM; in test [3], 34.9 µM.

`CC(=O)OC(C)(C)CCC(=O)[C@](C)(O)[C@H]1[C@H](OC(=O)n2ccnc2)C[C@@]2(C)[C@@H]3CC=C4[C@@H](C[C@H](OC(=O)n5ccnc5)C(=O)C4(C)C)[C@]3(C)C(=O)C[C@]12C`: the IC50 in test [2] and in test [3] was more than 100 µM throughout.

For the molecule `CC(=O)O[C@@H]1C[C@@]2(C)[C@@H]3CC=C4[C@@H](C[C@H](Sc5ccccc5)C(=O)C4(C)C)[C@]3(C)C(=O)C[C@]2(C)[C@H]1[C@@](C)(O)C(=O)CCC(C)(C)OC(C)=O`, the IC50 in test [2] and in test [3] was more than 100 µM in each case.

Take `CC(=O)[C@H]1[C@H](OC(=O)c2ccccc2)C[C@@]2(C)[C@@H]3CC=C4[C@@H](C[C@H](OC(=O)c5ccccc5)[C@@H](O)C4(C)C)[C@]3(C)C(=O)C[C@]12C`: the IC50 in test [2] and in test [3] was more than 100 µM in each case.

With `CC(=O)OC(C)(C)CCC(=O)[C@](C)(O)[C@H]1[C@H](OC(=O)CCC(=O)O)C[C@@]2(C)[C@@H]3CC=C4[C@@H](C[C@H](OC(=O)CCC(=O)O)C(=O)C4(C)C)[C@]3(C)C(=O)C[C@]12C`, the IC50 in test [2] and in test [3] was more than 100 µM in each case.

Regarding `CC(=O)OC(C)(C)CCC(=O)[C@](C)(O)[C@H]1[C@H](O)C[C@@]2(C)[C@@H]3CC=C4[C@@H](C=C(N)C(=O)C4(C)C)[C@]3(C)C(=O)C[C@]12C`, the IC50 in test [2] and in test [3] was more than 100 µM in each case.

For the molecule `CC(=O)O[C@H]1C[C@@H]2C(=CC[C@@H]3[C@@]2(C)C(=O)C[C@]2(C)[C@@H]([C@@](C)(O)C(=O)CCC(C)(C)OC(C)=O)[C@H](OC(C)=O)C[C@@]32C)C(C)(C)C1=O`, the values for the half-maximal inhibitory concentration (IC50) in test [2] and in test [3] were 72.5 µM and more than 100 µM, respectively.

Take `CC(=O)OC(C)(C)CCC(=O)[C@](C)(O)[C@H]1[C@H](O)C[C@@]2(C)[C@@H]3CC=C4[C@@H](Cc5sc(N)nc5C4(C)C)[C@]3(C)C(=O)C[C@]12C`: the IC50 in test [2] and in test [3] was more than 100 µM in each case.

For the molecule `CC(=O)[C@H]1[C@H](O)C[C@@]2(C)[C@@H]3CC=C4[C@@H](C=C(O)C(=O)C4(C)C)[C@]3(C)C(=O)C[C@]12C`, the IC50 in test [2] and in test [3] was more than 100 µM each time.

As for `CC(=O)OC(C)(C)/C=C/[C@H](O)[C@](C)(O)[C@H]1[C@H](O)C[C@@]2(C)[C@@H]3CC=C4[C@@H](C[C@H](O)[C@@H](O)C4(C)C)[C@]3(C)C(=O)C[C@]12C`, the concentration for half-maximal inhibition (IC50) in test [2] and in test [3] was more than 100 µM each time.

On to `CC(=O)OC(C)(C)CCC(=O)[C@](C)(O)[C@H]1CC[C@@]2(C)[C@@H]3CC=C4[C@@H](CCC(=O)C4(C)C)[C@]3(C)C(=O)C[C@]12C`, for which the IC50 in test [2] was 11.5 µM; in test [3], more than 100 µM.

As to `CC(=O)O[C@@H]1C[C@@]2(C)[C@@H]3CC=C4[C@@H](C[C@H](SC(C)=O)C(=O)C4(C)C)[C@]3(C)C(=O)C[C@]2(C)[C@H]1[C@@](C)(O)C(=O)CCC(C)(C)OC(C)=O`, the IC50 in test [2] and in test [3] was more than 100 µM in each case.

Regarding `CC(=O)O[C@H]1C[C@@H]2C(=CC[C@@H]3[C@@]2(C)C(=O)C[C@]2(C)[C@@H]([C@@](C)(O)C(=O)CC=C(C)C)[C@H](OC(C)=O)C[C@@]32C)C(C)(C)C1=O`, the IC50 in test [2] is 42.6 µM; in test [3] it was more than 100 µM.

For `CC(=O)OC(C)(C)CCC(=O)[C@](C)(O)[C@H]1[C@H](OC(=O)c2ccccc2)C[C@@]2(C)[C@@H]3CC=C4[C@@H](C[C@H](OC(=O)c5ccccc5)C(=O)C4(C)C)[C@]3(C)C(=O)C[C@]12C`, the IC50 in test [2] and in test [3] was more than 100 µM in each case.
